Bioassay records deposited in PubChem BioAssay by several laboratories.
Hits are enriched below; roughly 2.5% of the tested compounds scored in any of these assays.
Granule exo inh: lytic granule exocytosis inhibition; TALL-104 LAMP-1 surface exposure, flow cytometry; cells stimulated with thapsigargin and PMA; inhibition, % at 10 µM; 0.66% of 360,000 active;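 active means inhibition above about 55%, limit read from the data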
MC4R ag barr: activates human MC4R beta-arrestin recruitment; P32245; U2OS MC4R beta-arrestin complementation, luminescence; percent of melanotan II response, DMSO zero; activation, % at 8.9 µM; 0.98% of 360,000 active; AID 540308;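 active means activation above a per-plate cutoff, the mean activation of sample wells on that plate plus 3 SD, cut at about 8% in these data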
HGIII-sPLA2 inh: Blocks human group III sPLA2 activity. inhibition, % at 12.2 µM. QFRET BODIPY PC-A2 liposome hydrolysis, fluorescence. 0.56% of 370,000 active. AID 743126. Q9NZ20;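 active means inhibition above mean plus 3 SD of compounds lying within the high and low control bounds, cut at about 19% in these data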
Target sequence (Q9NZ20 whole entry, looked up): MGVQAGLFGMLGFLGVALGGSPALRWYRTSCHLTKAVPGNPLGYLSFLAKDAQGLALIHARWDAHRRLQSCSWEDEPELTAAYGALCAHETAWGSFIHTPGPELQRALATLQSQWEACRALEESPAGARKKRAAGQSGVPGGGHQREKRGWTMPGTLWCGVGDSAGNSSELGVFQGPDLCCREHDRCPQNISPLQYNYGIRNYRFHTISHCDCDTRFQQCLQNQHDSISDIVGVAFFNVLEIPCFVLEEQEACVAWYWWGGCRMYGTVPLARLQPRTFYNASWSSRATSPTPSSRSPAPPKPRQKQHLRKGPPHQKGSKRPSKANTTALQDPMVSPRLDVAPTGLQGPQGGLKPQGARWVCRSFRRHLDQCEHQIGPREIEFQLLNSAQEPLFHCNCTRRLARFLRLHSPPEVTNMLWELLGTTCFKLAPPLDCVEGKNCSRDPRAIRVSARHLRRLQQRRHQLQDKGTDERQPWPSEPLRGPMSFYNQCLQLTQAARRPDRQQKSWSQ
MC4R antagonist: antagonists of human melanocortin 4 receptor (MC4R) | P32245 | MC4R-expressing cells, MTII-stimulated cAMP, LANCE TR-FRET | inhibition, % at 6.5 µM | 0.48% of 360,000 active | AID 540295;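 active means inhibition above its plate's cutoff, the mean of tested wells on that plate plus 3 SD, cut at about 29% in these data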
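system = U2OS cells with stable human MC4R expression | also added = Melanotan II challenge after compound preincubation | dosing = one concentration, 6.5 µM nominal | incubation = compound 30 min, challenge 1 h, detection 1 h | measured by = TR-FRET with Eu-cAMP and labeled anti-cAMP, 671 nm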
A1 inh: inhibitors of the anti-apoptotic protein A1, read as caspase activation; caspase activation, % (test concentration not listed); MEF A1-2A-BIM cells, Caspase-Glo 3/7 luminescence, 3 h; percent of clofoctol response, vehicle zero; 0.066% of 330,000 active;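 active means over half of replicate activation scores above 10%, or exactly half above 10 with the replicate mean above 10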
NTR1 agonist: activates human neurotensin receptor 1. activation, % at 20 µM. P30989. NTR1-U2OS beta-arrestin-GFP spot imaging, agonist mode. 0.17% of 330,000 active;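 active means activation at or above 40% of the spot to cytoplasm intensity ratio, with at least 20 cells analyzed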
MC4R barr ag: human MC4R beta-arrestin agonism confirmation; U2OS MC4R beta-arrestin recruitment, luminescence; scaled DMSO 0%, Melanotan II 100%; shares compounds with MC4R ag barr; activation, % at 8.9 µM; 31% of 2,400 active;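 active means mean activation across replicates above the hit cutoff set in the earlier primary screen, cut at about 8% in these data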
MOR DOR agonist: activates mu-delta opioid heterodimer, MC4R agonist counter-screen | 5.8% of 2,400 active | AID 602194 | U2OS PathHunter beta-arrestin, beta-gal luminescence; percent of deltorphin B response, DMSO zero | activation, % at 9.2 µM | shares compounds with MC4R ag barr;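 active means mean activation across replicates exceeds the hit threshold derived in the earlier primary screen, cut at about 18% in these data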
Of the large screens only hits and unclear results are named; the others gave an inactive call (follow-up assays come after a bar, where shown).

COc1ccc(C=NN(C)C(=O)Nc2cccc(Cl)c2)cc1OC	none (no result: Granule exo inh, MC4R ag barr, MC4R antagonist, A1 inh, NTR1 agonist)
CN1C(=O)/C(=C/c2ccc(OCc3ccc(F)cc3)cc2)N(C)C1=S	none
Cc1[nH]c2ccc(-c3nnc(SCC(=O)c4ccccc4F)o3)cc2c1C	MC4R ag barr 10 | MC4R barr ag inactive | MOR DOR agonist inactive
Cc1onc(-c2ccccc2Cl)c1C(=O)NNC(=O)c1ccc(F)cc1	none
CC(=O)Nc1cc(-c2cccc(C(=O)N(C)C)c2)cn2c(-c3ccc(F)c(Cl)c3)cnc12	MC4R ag barr 16 (no result: A1 inh, NTR1 agonist) | MC4R barr ag 23 | MOR DOR agonist inactive
CC(C)[C@H](NC(=O)Cc1ccccc1)C(=O)OCc1cc(=O)n2c(n1)sc1ccccc12	MC4R ag barr 14 | MC4R barr ag inactive | MOR DOR agonist inactive
Cc1cc(C(=O)Nc2sc(C)c(-c3ccc(F)cc3)c2C(N)=O)no1	MC4R ag barr 13 | MC4R barr ag inactive | MOR DOR agonist inactive
CC(=O)N1CCc2c1cccc2S(=O)(=O)NC(CC(C)C)C(=O)Nc1ccc(F)cc1Cl (stereo unspecified)	none (no result: Granule exo inh, MC4R ag barr, MC4R antagonist, A1 inh, NTR1 agonist)
CCCN(CCC)CCNC(=O)c1cc2c(-c3ccc(Cl)cc3)nn(C)c2s1	MC4R ag barr 11 | MC4R barr ag 9.0 | MOR DOR agonist inactive
CCOC(=O)c1oc2ccccc2c1NC(=O)CN1CCOCC1	none
Cc1ccc(-c2nnc(SCc3ccc([N+](=O)[O-])cc3)n2-c2ccccc2)cc1	none (no result: Granule exo inh, MC4R ag barr, MC4R antagonist, A1 inh, NTR1 agonist)
Cc1ccc(Cn2cc(CN3CC=CS3(=O)=O)nn2)cc1	none (no result: Granule exo inh, MC4R ag barr, MC4R antagonist, A1 inh, NTR1 agonist)
CC(=O)c1cccc(-c2cnc3c(NC=O)cc(-c4ccccc4F)cn23)c1	MC4R ag barr 20 (no result: A1 inh, NTR1 agonist) | MC4R barr ag 20 | MOR DOR agonist inactive
CCn1c2ccccc2c2cc(NC(=O)CSc3nnc(-c4ccc(OC)cc4)n3N)ccc21	MC4R ag barr 21 | MC4R barr ag 12 | MOR DOR agonist 20
O=S(=O)(Nc1ccc(-c2ccccc2)cc1)c1ccccc1	MC4R ag barr 14 (no result: A1 inh, NTR1 agonist) | MC4R barr ag inactive | MOR DOR agonist inactive
O=C1N/C(=N\N=C\c2cccs2)SC1Cc1ccc(Cl)c(Cl)c1 (stereo unspecified)	MC4R ag barr 10 | MC4R barr ag inactive | MOR DOR agonist inactive
Cc1ccc(C(=O)NCCNc2nc3cc(C)c(C)cc3cc2C)cc1	MC4R ag barr 15 | MC4R barr ag 20 | MOR DOR agonist inactive
Cc1ccc(S(=O)(=O)Nc2ccc(Nc3ccccc3)cc2)cc1	MC4R ag barr 9.7 | MC4R barr ag inactive | MOR DOR agonist inactive
OC1(C#Cc2c(-c3ccsc3)oc3ccc(N4CCOCC4)cc23)CCCCC1	MC4R ag barr 13 | MC4R barr ag inactive | MOR DOR agonist inactive
Cc1c(Cl)c([N+](=O)[O-])nn1CC(=O)N1CCCc2ccccc21	none
CC(=O)Nc1cc(-c2ccccc2N(C)C)cn2c(-c3ccccc3)cnc12	MC4R ag barr 18 (no result: A1 inh, NTR1 agonist) | MC4R barr ag 32 | MOR DOR agonist inactive
O=C(NCc1ccccc1Cl)c1ccc2nc([C@@H]3O[C@H](CO)[C@H](O)[C@H](O)[C@H]3O)[nH]c2c1	none (no result: HGIII-sPLA2 inh, A1 inh, NTR1 agonist)
COc1ccc(-c2cnc3c(NC(C)=O)cc(-c4ccc(C(=O)N5CCOCC5)cc4)cn23)cc1OC	MC4R ag barr 11 (no result: A1 inh, NTR1 agonist) | MC4R barr ag 9.4 | MOR DOR agonist inactive
O=C(Cn1nc(-c2ccccc2)ccc1=O)NCCc1cccc(F)c1	none (no result: Granule exo inh, MC4R ag barr, MC4R antagonist, A1 inh, NTR1 agonist)
O=C(CCCCCn1c(=S)[nH]c2ccc(N3CCOCC3)cc2c1=O)NCc1ccc2c(c1)OCO2	MC4R ag barr 13 | MC4R barr ag inactive | MOR DOR agonist inactive
CCN1CCN(c2ccc(NC(=O)c3cccc(OCc4ccccc4)c3)cc2)CC1	none
COc1cccc([C@@H]2NC(=O)C/C=C/[C@H](C)[C@H](c3cccc(OC)c3)NC(=O)C/C=C/[C@@H]2C)c1	none (no result: Granule exo inh, MC4R ag barr, MC4R antagonist, A1 inh, NTR1 agonist)
O=C(OCC(=O)c1c[nH]c2ccccc12)c1cc2ccccc2cc1O	MC4R ag barr 12 | MC4R barr ag inactive | MOR DOR agonist inactive
Cc1ccc(S(=O)(=O)Nc2ccc(-c3nc4ccc(C)cc4s3)cc2)cc1	MC4R ag barr 14 | MC4R barr ag 15 | MOR DOR agonist inactive
CCOc1cc(C(=O)NC2CCCCCCC2)cc(OCC)c1OCC	none
Cc1cc(C)cc(NC(=O)Cn2nnc(C(=O)NCCc3ccccc3)c2N)c1	none
COc1ccc(CCN2C(=O)C=CC2=O)cc1OC	none (no result: A1 inh, NTR1 agonist)
COc1ccc(C(=O)COC(=O)c2ccc(-n3cnnn3)cc2)c(OC)c1	MC4R ag barr 13 | MC4R barr ag inactive | MOR DOR agonist inactive
CC(=O)NS(=O)(=O)c1ccc2c(c1)C(=O)c1cc(S(=O)(=O)NC(C)=O)ccc1-2	none
Cc1cc(O)c(-c2cc(C(=O)NCCc3ccc(S(N)(=O)=O)cc3)[nH]n2)cc1C	none
O=C(COC(=O)c1ccc2c(c1)C(=O)N(CCc1ccccc1)C2=O)Nc1ccc(OC(F)F)cc1	MC4R ag barr 13 | MC4R barr ag 10 | MOR DOR agonist inactive
CN(Cc1ccccc1)Cc1cc(=O)oc2ccc3ccccc3c12	none (no result: MC4R ag barr, MC4R antagonist, A1 inh, NTR1 agonist)
COc1ccc(S(=O)(=O)N(C)CC(=O)Nc2ccc(C(N)=O)cc2)cc1OC	none
COc1ccc(Cn2c(C)c(C)c(C#N)c2NC(=O)Nc2cccc(Cl)c2)cc1	MC4R ag barr 21 | MC4R barr ag inactive | MOR DOR agonist inactive
O=C(c1ccc(Br)cc1)N1CCN(Cc2ccccc2)CC1	none
O=C(CCCCCn1c(=S)[nH]c2ccc(N3CCOCC3)cc2c1=O)NCCc1ccccc1	MC4R ag barr 18 | MC4R barr ag inactive | MOR DOR agonist 18
Cc1nc2ccccc2c2oc(C(=O)Nc3ccc(C(C)C)cc3)cc12	MC4R ag barr 27 | MC4R barr ag 9.2 | MOR DOR agonist inactive
Cc1noc(/C=C/N(C)C)c1S(=O)(=O)N1CCN(c2ccc(F)cc2)CC1	none
CC(=O)c1cccc(NC(=O)c2cccc3c(-c4cccc(C(N)=O)c4)coc23)c1	MC4R ag barr 20 (no result: A1 inh, NTR1 agonist) | MC4R barr ag inactive | MOR DOR agonist inactive
COC(=O)C1=C(C)N(C)C(=NCc2cccc(C(F)(F)F)c2)NC1c1ccc(Cl)cc1 (stereo unspecified)	none (no result: Granule exo inh, MC4R ag barr, MC4R antagonist, A1 inh, NTR1 agonist)
COC(=O)c1cc2n(n1)CCN(Cc1ccc(OC)cc1)C2=O	none
CNC(=O)c1c2c(nc3ccc(Br)cc13)CCCC2	none
COc1ccc(CNc2nc(NCc3ccc(OC)cc3)c3[nH]cnc3n2)cc1	MC4R ag barr 12 | MC4R barr ag 8.8 | MOR DOR agonist inactive
Cc1ccccc1NC(=O)CSc1nnc(-c2cc(-c3ccccc3)n[nH]2)n1N	none (no result: Granule exo inh, MC4R ag barr, MC4R antagonist, A1 inh, NTR1 agonist)
